Hits are enriched below; roughly 3.7% of the tested compounds scored in any of these assays.
NPY-Y1 PAM-ag: human NPY-Y1 potentiation or agonism, primary screen; NPY-Y1 expressing cells, potentiator/agonist activation; activation, % at 3.6 µM; 0.37% of 220,000 active; AID 1304; in the data active means activation above about 33%, passing the limit was not always enough;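 further: cells stimulated with NPY at EC10 then isoproterenol at EC100; 0% = low agonist plus stimulus and 100% = saturating agonist plus stimulus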
Target sequence (P25929 whole entry, looked up): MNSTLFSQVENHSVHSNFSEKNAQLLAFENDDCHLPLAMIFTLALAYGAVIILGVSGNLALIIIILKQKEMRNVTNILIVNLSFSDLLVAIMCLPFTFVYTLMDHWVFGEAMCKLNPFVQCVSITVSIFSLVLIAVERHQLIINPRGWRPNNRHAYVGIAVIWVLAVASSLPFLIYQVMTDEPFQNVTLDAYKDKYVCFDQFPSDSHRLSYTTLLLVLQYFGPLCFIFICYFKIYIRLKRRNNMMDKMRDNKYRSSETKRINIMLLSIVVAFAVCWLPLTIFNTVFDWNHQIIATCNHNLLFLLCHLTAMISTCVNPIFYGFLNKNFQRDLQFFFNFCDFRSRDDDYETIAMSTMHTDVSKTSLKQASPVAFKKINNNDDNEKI
Furin inhibitor: inhibitors of human furin; P09958; purified furin, fluorogenic substrate cleavage; inhibition, % at 20 µM or 30 µM; 0.061% of 220,000 active; AID 463115; in the data active means inhibition above about 25%
NPY-Y2 PAM-ag: human NPY-Y2 potentiation or agonism, primary screen. cells expressing NPY-Y2, potentiator/agonist read-out. activation, % at 3.6 µM. AID 1359. 0.45% of 220,000 active. P49146; in the data active means activation above about 27%;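 further: cells stimulated with NPY near EC25 plus isoproterenol at EC100; 0% = vehicle plus submaximal agonist and 100% = vehicle plus saturating agonist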
NPY Y1 blocker: antagonists of human neuropeptide Y receptor Y1; P25929; HEK293-CNG Y1 cells, membrane potential fluorescence; NPY at EC95, then isoproterenol; inhibition, % at 3.6 µM; 1% of 200,000 active; AID 1040;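 active means inhibition above the campaign mean inhibition of all tested compounds plus 3 SD, cut at about 20% in these data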;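 further: 0% = DMSO wells given NPY plus isoproterenol and 100% = isoproterenol alone without NPY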
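Assay system: HEK293 cells with Y1 receptor plus CNG channel | Probe or stimulus: NPY (25 nM), isoproterenol (1 µM), Ro 20-1724 (25 µM) | Timing: Compound incubation 1 h at room temperature, readout 45 min post-stimulation | Measured by: Membrane-potential fluorescent dye readout | Benchmarks: High control isoproterenol alone, low control NPY with isoproterenol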
KCC2 mod: modulators of human KCC2 chloride dependent transport; Q9H2X9; KCC2 cells, thallium flux FluoZin-2 fluorescence; B-score of Tl+ flux slope (higher = more flux/activation; lower = inhibition) at 10 µM; 2.2% of 190,000 active; AID 1456;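 active means thallium flux slope and its plate-corrected score both differing from the plate sample mean at a set confidence after two filtering rounds, in either direction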;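 further: slope of fluorescence scaled to starting intensity during 10 to 20 s after thallium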
NPY-Y2 antag: NPY-Y2 (human) receptor antagonism; inhibition, % at 2.7 µM; 0.99% of 140,000 active; P49146; AID 793; NPY-Y2 expressing cells, antagonist mode; in the data active means inhibition above about 17%;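 further: 0% = vehicle with agonist challenge and 100% = reference antagonist with challenge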
NPY-Y1 antag ct: antagonizes human NPY-Y1, counter-screen to NPY-Y2 antagonists. shares compounds with NPY-Y2 antag. cell-based NPY-Y1 antagonism counterscreen. inhibition, % at 3.6 µM. 19% of 710 active; in the data active means inhibition above about 20%;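 further: cells challenged with NPY then isoproterenol with cAMP sensed through a CNG channel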
NPY-Y2 ant conf: human NPY-Y2 antagonism, confirmation. shares compounds with NPY-Y2 antag. HEK293 NPY-Y2 CNG channel, membrane potential fluorescence. inhibition, % at 2.8 µM. 32% of 710 active. AID 1257;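 active means mean inhibition of triplicate wells above the hit cutoff set in the primary screen, cut at about 17% in these data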;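 further: 0% = DMSO with NPY challenge and 100% = BIIE0246 high control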
* hit, by the source's call; . = no result shown.

SMILES	NPY-Y1 PAM-ag	Furin inhibitor	NPY-Y2 PAM-ag	NPY Y1 blocker	KCC2 mod	NPY-Y2 antag	NPY-Y1 antag ct	NPY-Y2 ant conf
CC(=O)Nc1ccccc1NC(=O)c1ccccc1	-19	-22	1	-4	-0.22	.	.	.
CCc1ccc(Cc2cnc(NC(=O)C3=NCCN3)s2)cc1	-10	-9	-3	3	0.98	.	.	.
O=C(O)/C=C/C(=O)Nc1ccc(-c2ccccc2)cc1	22	-14	1	-2	-0.17	.	.	.
CC(COc1cccc2ccccc12)CN1CCN(C)CC1 (configuration not stated)	-1	-14	1	0	0.27	17*	7	7
Cn1c(O)c(N=NC(=O)C2COc3ccccc3O2)c2ccccc21 (configuration not stated)	3	-12	-30	.	-0.23	.	.	.
O=C(NC1CCCCC1)C(c1ccc2ncccc2c1)N(Cc1ccc2c(c1)OCO2)C(=O)c1cccs1 (configuration not stated)	6	-23	-2	20	.	24*	20*	11
COC(=O)c1ccc(OCC(=O)c2ccc(C)c(C)c2)cc1	-14	-17	-1	12	0.17	26*	17	6
Clc1ccc(-c2cc(CSc3cccc(Cl)c3)on2)cc1	-67	-13	-32	20	0.36	17*	10	16
c1ccc(-c2csc3ncnc(N4CCc5ccccc5C4)c23)cc1	-7	-13	-17	6	-0.68	10	.	.
COC(=O)c1ccc(CC(=O)c2ccc(O)cc2O)o1	23	-25	24	-5	-0.84	1	.	.
COc1ccccc1Oc1ccc2c(c1)C(=O)N(c1ccc(O)cc1)C2=O	19	-31	23	4	0.097	18*	4	14
CCOC(=O)c1c(NC(=O)C2C3C=CC(CC3)C2C(=O)O)sc(C)c1C (configuration not stated)	18	-28	14	2	-1.5	18*	0	3
O=C(COc1ccc2c(c1)OCO2)Nc1ccccc1C(F)(F)F	-9	-20	-15	10	-0.5	.	.	.
O=C(CSCc1ccc(Cl)cc1)N/N=C/c1c(Cl)cccc1Cl	-1	-14	3	3	0.55	17*	11	26*
Cc1ccc(C)c(NC(=O)c2ccc(S(=O)(=O)C(F)F)cc2)c1	-7	-17	0	8	-0.81	1	.	.
COc1ccccc1CNC(=O)CSc1ccc(C)cc1	-20	-12	13	5	-0.86	28*	0	4
O=C(Nc1nc2ccccc2s1)c1cc(-c2ccco2)nc2ccccc12	-111	-21	-116	7	0.9	37*	64*	88*
COc1ccc(OC)c(-c2cc(C(=O)N3CCCc4ccccc43)no2)c1	-33	-7	-31	19	.	17*	10	5
CCOC(=O)c1c(-n2cccc2)sc2c1CCCC2=O	2	-5	12	-3	-0.62	25*	1	3
COc1cccc(/C=N/NC(=O)CN2CC(c3ccccc3)CC2=O)c1OC (configuration not stated)	-7	-14	-15	4	-0.33	6	.	.
CCOC(=O)c1c(-c2ccc(C)o2)csc1NC(=O)CSc1nnc(C)s1	-22	-7	-22	17	-0.62	18*	13	16
CCOC(=O)C1CCCN(Cc2ccccc2C)C1 (configuration not stated)	9	-17	1	1	-0.021	17*	0	0
O=c1c2ccccc2nnn1CSc1ccccc1	13	-18	0	1	-0.71	24*	6	2
Cc1ccc(-n2c(-c3ccncc3)n[nH]c2=S)c(C)c1	12	-15	2	-2	-0.035	.	.	.
CCN(CC)S(=O)(=O)c1cc(C(=O)Oc2cccc(-c3cnc4ccccc4n3)c2)ccc1OC	-48	-17	0	14	-0.58	20*	31*	14
